In ChEMBL document CHEMBL1240321, “Cyclostreptin binds covalently to microtubule pores and lumenal taxoid binding sites” (Nat Chem Biol, 2007):
The source made the active and inactive calls. No cut-off for these calls is given here.

Experiments:
[1] = Displacement of [3H]discodermolide from microtubule assessed as bound radioligand level at 20 uM treated after radioligand addition by competitive binding assay
[2] = Binding affinity to microtubule
[3] = Displacement of [3H]discodermolide from microtubule assessed as bound radioligand level at 20 uM treated before radioligand addition by competitive binding assay
[4] = Displacement of [3H]paclitaxel from microtubule assessed as bound radioligand level at 20 uM treated after radioligand addition by competitive binding assay
[5] = Displacement of [3H]epothilone B from microtubule assessed as bound radioligand level at 20 uM treated before radioligand addition by competitive binding assay
[6] = Displacement of [3H]epothilone B from microtubule assessed as bound radioligand level at 20 uM treated after radioligand addition by competitive binding assay
[7] = Displacement of [3H]paclitaxel from microtubule assessed as bound radioligand level at 20 uM treated before radioligand addition by competitive binding assay
A549 [8] = test: Cytotoxicity against human A549 cells; assay type: functional, cell-based
[9] = Cytotoxicity against human A2780AD cells; assay type: functional, cell-based; conditions: A2780 ADR
[10] = Cytotoxicity against human A2780-1A9 cells; assay type: functional, cell-based
A2780 [11] = test: Cytotoxicity against human A2780 cells; assay type: functional, cell-based
[12] = Induction of micronucleation in potoroo PtK2 cells at 2 uM after 7 hrs by flow cytometry; assay type: functional, Potorous tridactylus
PtK2 [13] = test: Induction of microtubule bundle formation in potoroo PtK2 cells at 5 uM after 7 hrs by flow cytometry; assay type: cell-based; conditions: Potorous tridactylus
A549 [14] = test: Induction of mitotic cell cycle arrest in human A549 cells assessed as accumulation of cells at G2+M phase at 20 nM after 24 hrs by flow cytometry (Rvb= 19.6%); assay type: functional
A549 [15] = test: Induction of mitotic cell cycle arrest in human A549 cells assessed as accumulation of cells at SubG1 phase at 20 nM after 24 hrs by flow cytometry (Rvb= 25%); assay type: functional
[16] = Cytotoxicity against human 1A9PTX10 cells; assay type: functional, cell-based; conditions: 1A9/ptx-10
A2780 [17] = test: Induction of mitotic cell cycle arrest in human A2780 cells assessed as accumulation of cells at G2+M phase at 15 nM after 24 hrs by flow cytometry (Rvb= 20%); assay type: functional
[18] = Induction of micronucleation in potoroo PtK2 cells at 5 uM after 7 hrs by flow cytometry; assay type: functional, Potorous tridactylus
[19] = Micronucleation in potoroo PtK2 cells at 10 uM treated for 7 hrs followed by compound washout measured after 48 hrs by flow cytometry; conditions: Potorous tridactylus
[20] = Induction of mitotic cell cycle arrest at G1/G0 phase in potoroo PtK2 cells 10 uM after 7 hrs by flow cytometry (Rvb= 60%); assay type: functional, Potorous tridactylus
[21] = Cytotoxicity against human 1A9PTX22 cells; assay type: functional, cell-based; conditions: 1A9/ptx-22
PtK2 [22] = test: Induction of microtubule bundle formation in potoroo PtK2 cells at 2 uM after 7 hrs by flow cytometry; assay type: cell-based; conditions: Potorous tridactylus
PtK2 [23] = test: Displacement of Flutax-2 from microtubule in potoroo PtK2 cells at 100 uM; conditions: Potorous tridactylus
A549 [24] = test: Induction of mitotic cell cycle arrest in human A549 cells assessed as accumulation of cells at G1/G0 phase at 20 nM after 24 hrs by flow cytometry (Rvb= 39.2%); assay type: functional
PtK2 [25] = test: Induction of micronucleation in potoroo PtK2 cells at 10 uM after 7 hrs by flow cytometry; conditions: Potorous tridactylus
A2780 [26] = test: Induction of mitotic cell cycle arrest in human A2780 cells assessed as accumulation at S phase at 15 nM after 24 hrs by flow cytometry (Rvb= 17.5%); assay type: functional
PtK2 [27] = test: Induction of microtubule bundle formation in potoroo PtK2 cells at 10 uM treated for 7 hrs followed by compound washout measured after 48 hrs; conditions: Potorous tridactylus
[28] = Induction of micronucleation in potoroo PtK2 cells at 10 uM after 7 hrs by flow cytometry; assay type: functional, Potorous tridactylus
A2780 [29] = test: Induction of mitotic cell cycle arrest in human A2780 cells assessed as accumulation of cells at G1/G0 phase at 15 nM after 24 hrs by flow cytometry (Rvb= 60%); assay type: functional
A2780 [30] = test: Induction of mitotic cell cycle arrest in human A2780 cells assessed as accumulation of cells at SubG1 phase at 15 nM after 24 hrs by flow cytometry (Rvb= 2.5%); assay type: functional
A2780 ADR = test: Cytotoxicity against human A2780AD cells at 5 uM; assay type: functional, cell-based
A549 [31] = test: Cytotoxicity against human A549 cells at 5 uM; assay type: functional, cell-based
A2780-1A9 = test: Cytotoxicity against human A2780-1A9 cells at 5 uM; assay type: functional, cell-based
1A9/ptx-22 = test: Cytotoxicity against human 1A9PTX22 cells at 5 uM; assay type: functional, cell-based
A2780 [32] = test: Cytotoxicity against human A2780 cells at 5 uM; assay type: functional, cell-based
1A9/ptx-10 = test: Cytotoxicity against human 1A9PTX10 cells at 5 uM; assay type: functional, cell-based
[33] = Binding affinity to microtubule pretreated with cyclostreptin
Outline: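 Glutaraldehyde-crosslinked microtubules (60 µM) were preincubated overnight at 22 °C with 66 µM cyclostreptin in GAB (3.4 M glycerol, 10 mM NaPi, 1 mM EGTA, 6 mM MgCl2, pH 6.7) plus 0.1 mM GTP, then dialyzed 5 h against the same buffer. Flutax-2 (50 nM) was titrated with these microtubules, and the association constant for Flutax-2 binding was calculated.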

A2780 [34] = test: Induction of mitotic cell cycle arrest in human A2780 cells assessed as accumulation at S phase at 5 uM after 24 hrs by flow cytometry (Rvb= 17.5%); assay type: functional
A2780 [35] = test: Induction of mitotic cell cycle arrest in human A2780 cells assessed as accumulation of cells at G2+M phase at 5 uM after 24 hrs by flow cytometry (Rvb= 20%); assay type: functional
[36] = Induction of mitotic cell cycle arrest in human A2780AD cells assessed as accumulation of cells at G2+M phase at 5 uM after 24 hrs by flow cytometry (Rvb= 20.5%); assay type: functional, A2780 ADR
A2780 [37] = test: Induction of mitotic cell cycle arrest in human A2780 cells assessed as accumulation of cells at G1/G0 phase at 5 uM after 24 hrs by flow cytometry (Rvb= 60%); assay type: functional
[38] = Induction of mitotic cell cycle arrest in human A2780AD cells assessed as accumulation of cells at SubG1 phase at 5 uM after 24 hrs by flow cytometry (Rvb= 4.1%); assay type: functional, A2780 ADR
[39] = Induction of mitotic cell cycle arrest in human A2780AD cells assessed as accumulation of cells at G1/G0 phase at 5 uM after 24 hrs by flow cytometry (Rvb= 59.2%); assay type: functional, A2780 ADR
A2780 [40] = test: Induction of mitotic cell cycle arrest in human A2780 cells assessed as accumulation of cells at SubG1 phase at 5 uM after 24 hrs by flow cytometry (Rvb= 2.5%); assay type: functional
[41] = Induction of mitotic cell cycle arrest in human A2780AD cells assessed as accumulation at S phase at 5 uM after 24 hrs by flow cytometry (Rvb= 16.2%); assay type: functional, A2780 ADR

For C/C(=C\c1csc(C)n1)[C@@H]1C[C@@H]2O[C@@H]2CCC[C@H](C)[C@H](O)[C@@H](C)C(=O)C(C)(C)[C@@H](O)CC(=O)O1 [EPOTHILONE A], the Activity [1] was 95%, the Kd [2] was 28 nM and the Activity [3] was 96%. The Activity [4] was 46%, the Activity [5] was 49% and the Activity [6] was 49%. For the same compound, the Activity [7] was 49%.
For CC(=O)O[C@@]12CO[C@@H]1C[C@H](O)[C@@]1(C)C(=O)[C@H](O)C3=C(C)[C@@H](OC(=O)[C@H](O)[C@@H](NC(=O)OC(C)(C)C)c4ccccc4)C[C@@](O)([C@@H](OC(=O)c4ccccc4)[C@H]21)C3(C)C [DOCETAXEL], the IC50 (A549 [8]) was 7.2 nM, the IC50 [9] was 285 nM and the IC50 [10] was 0.6 nM. The IC50 (A2780 [11]) was 0.5 nM.
For CC(=O)O[C@H]1C(=O)[C@@]2(C)[C@H]([C@H](OC(=O)c3ccccc3)[C@]3(O)C[C@H](OC(=O)[C@H](O)[C@@H](NC(=O)c4ccccc4)c4ccccc4)C(C)=C1C3(C)C)[C@]1(OC(C)=O)CO[C@@H]1C[C@@H]2O [PACLITAXEL], the Activity [12] was 4%, the Kd [2] was 70 nM and the Activity (PtK2 [13]) was 4%. The Activity (A549 [14]) was 8.85%, the Activity (A549 [15]) was 36.9% and the IC50 [16] was 30 nM. For the same compound, the Activity (A2780 [17]) was 70.8%, the Activity [18] was 4% and the Activity at 10 µM [19] was 40%. For the same compound, the Activity [20] was 50%, the IC50 [9] was 900 nM and the IC50 [21] was 19 nM. For the same compound, the Activity (PtK2 [22]) was 4%, the Activity (PtK2 [23]) was “Active” and the Activity (A549 [24]) was 8.4%. It also gave an Activity (PtK2 [25]) of 4%, an IC50 [10] of 1.1 nM and an Activity (A2780 [26]) of 7%. The Activity (PtK2 [27]) was “Active”, the Activity [28] was 4% and the Activity (A2780 [29]) was 6.5%. It also gave an Activity (A2780 [30]) of 15.7%.
In the case of CC1=C[C@H]2[C@@H](O)[C@H](C)[C@@H](O)[C@@H]2[C@H]2[C@H]3[C@@H](C[C@@H]12)[C@@]1(C)CC[C@H]2OC(=O)[C@]34O[C@@]4(O1)[C@@H]2C, the Activity (A2780 ADR) is reported as “inactive”, the Activity (A549 [31]) is reported as “inactive” and the Activity (A2780-1A9) is reported as “inactive”. The Activity (1A9/ptx-22) was “inactive”, the Activity (A2780 [32]) was “inactive” and the Activity (1A9/ptx-10) was “inactive”.
C/C(=C\c1csc(C)n1)[C@@H]1C[C@@H]2O[C@]2(C)CCC[C@H](C)[C@H](O)[C@@H](C)C(=O)C(C)(C)[C@@H](O)CC(=O)O1 [PATUPILONE] gave an Activity [1] of 76%, a Kd [2] of 1.3 nM and an Activity [3] of 79%. It also gave an Activity [4] of 31%, an Activity [5] of 9% and an Activity [6] of 9%. The Activity [7] was 33%.
In the case of CC(=O)O[C@H]1C(=O)[C@]2(C)[C@@H](OC(=O)[C@H](C)NC(=O)c3ccc(-c4c5cc(F)c(=O)cc-5oc5cc(O)c(F)cc45)c(C(=O)O)c3)C[C@H]3OC[C@@]3(OC(C)=O)[C@H]2[C@H](OC(=O)c2ccccc2)[C@]2(O)C[C@H](OC(=O)[C@H](O)[C@@H](NC(=O)c3ccccc3)c3ccccc3)C(C)=C1C2(C)C [FLUTAX 2], the Kd [2] is reported as 14 nM and the Activity [33] is reported as “inactive”.
C=C/C=C\[C@H](C)[C@H](OC(N)=O)[C@@H](C)[C@H](O)[C@@H](C)C/C(C)=C\[C@H](C)[C@@H](O)[C@@H](C)/C=C\[C@@H](O)C[C@@H]1OC(=O)[C@H](C)[C@@H](O)[C@H]1C [DISERMOLIDE] showed an Activity [1] of 27%, a Kd [2] of 0.18 nM and an Activity [3] of 31%.
In the case of CC1=C[C@H]2[C@@H](O)[C@H](C)[C@@H](O)[C@@H]2[C@H]2[C@@H]3[C@H]4C(=O)O[C@@H]5CC[C@@](C)(O[C@@H]4[C@@H]5C)[C@@H]3C[C@@H]12, the Activity (A2780 ADR) is reported as “inactive”, the Activity (A2780 [34]) is reported as 22.5% and the Activity (A2780 [35]) is reported as 16%. For the same compound, the Activity [36] was 21.5%, the Activity (A549 [31]) was “inactive” and the Activity (A2780-1A9) was “inactive”. For the same compound, the Activity (A2780 [37]) was 58.7%, the Activity (1A9/ptx-22) was “inactive” and the Activity [38] was 2%. For the same compound, the Activity [39] was 56.9%, the Activity (A2780 [32]) was “inactive” and the Activity (A2780 [40]) was 2.8%. The Activity [41] was 19.6% and the Activity (1A9/ptx-10) was “inactive”.
